Source: PubChem BioAssay (several laboratories)
Compounds with a hit are over-represented: about 1.8% of the library has one in this group of screens.
HTRA1 inh – HTRA1 (human) protease inhibition. recombinant HTRA1, FP-rhodamine activity-based probe, fluorescence polarization. inhibition, % at 5.96 µM. 0.5% of 340,000 active. AID 504803; in the data active = inhibition above about 36%
Target sequence (Q92743 whole entry, looked up): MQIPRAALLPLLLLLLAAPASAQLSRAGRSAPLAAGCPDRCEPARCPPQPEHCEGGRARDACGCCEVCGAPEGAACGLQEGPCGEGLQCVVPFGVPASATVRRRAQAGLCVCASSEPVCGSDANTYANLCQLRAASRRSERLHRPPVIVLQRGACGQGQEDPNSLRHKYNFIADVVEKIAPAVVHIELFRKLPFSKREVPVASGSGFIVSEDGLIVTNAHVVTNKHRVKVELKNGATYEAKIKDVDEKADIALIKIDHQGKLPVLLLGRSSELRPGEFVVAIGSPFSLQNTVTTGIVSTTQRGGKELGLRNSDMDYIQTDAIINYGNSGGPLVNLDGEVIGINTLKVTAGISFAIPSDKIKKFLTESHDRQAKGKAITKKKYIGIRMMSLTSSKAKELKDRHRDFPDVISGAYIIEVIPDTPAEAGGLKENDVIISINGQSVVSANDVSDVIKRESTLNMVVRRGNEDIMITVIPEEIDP
mABHD4 FP – inhibits mouse alpha/beta hydrolase domain 4; purified mABHD4, FP-Rh probe fluorescence polarization; 0.54% of 370,000 active; Q8VD66; inhibition, % at 8.92 µM;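 active = inhibition exceeding the mean over every tested compound plus 3 SD, cut at about 30% in these data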
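Assay system: mABHD4 protein; medium: HEPES pH 7.0, NaCl, Pluronic buffer; dosing: 8.92 µM, single dose; schedule: 45 min + 60 min at 25 °C; signal: FP readout, ex 525 nm / em 598 nm; read-out: normalized percent inhibition of probe labeling; repeats: single replicate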
ARNT-TACC3 inh – disrupts binding between human ARNT and TACC3. Q9Y6A5. AlphaScreen His-ARNT PAS-B/GST-TACC3 binding, luminescence; TACC3 fragment carries E629A point mutation. inhibition, % at 9.99 µM. 0.66% of 390,000 active. AID 623870;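 active = mean inhibition of replicates at least 50% and at least half of replicates each reaching 50%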
TCR CD3 inh – blocks the human TCR-CD3 interaction; AID 651800; TAMRA-labeled TCR probe fluorescence, biochemical; inhibition, % at 9.4 µM; 0.37% of 360,000 active;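 note: recombinant mutant TCR 2C K166C tagged with TAMRA read by polarization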
SIAE primary – inhibitors of human sialic acid acetylesterase SIAE; Q9HAT2; SIAE FP-Rh probe binding, fluorescence polarization; inhibition, % at 9.66 µM; 0.69% of 370,000 active;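 active = inhibition above a cutoff: mean of compounds within the control limits plus 3 SD of those, cut at about 17% in these data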
HTRA1 conf – confirmation of human HTRA1 inhibitors; recombinant HTRA1, FP-rhodamine activity-based probe, fluorescence polarization; shares compounds with HTRA1 inh; inhibition, % at 5.96 µM; 66% of 1,600 active; AID 540248;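 active = mean inhibition over three repeats above a set limit taken from the earlier primary screen, cut at about 37% in these data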;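 note: inhibitors block probe binding so polarization drops and inhibition rises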
BSA TAMRA ctr – counter-screen for TCR-CD3 interaction inhibitors: BSA probe | shares compounds with TCR CD3 inh | inhibition, % at 9.4 µM | TAMRA-labeled BSA probe fluorescence counterscreen | 10% of 1,200 active; in the data active = inhibition above about 23%
TCR-CD3 inh conf – TCR-CD3 interaction inhibition, confirmation | 48% of 1,200 active | shares compounds with TCR CD3 inh | TAMRA-labeled TCR probe fluorescence binding assay | inhibition, % at 9.4 µM
mABHD4 conf – ABHD4 (mouse) inhibition, FP confirmation. shares compounds with mABHD4 FP. 55% of 1,800 active. inhibition, % at 8.92 µM. AID 720658. purified mABHD4, FP-Rh probe fluorescence polarization;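 active = mean inhibition across replicates above the hit cutoff set in the primary screen, cut at about 30% in these data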
Numbers stand for hits; i = inactive; nt = not tested or not shown; ! = not active in a repeat. Cut-off read from the data, not from the text of the source, unless noted: active = inhibition above about 19%; inactive = the rest.

SMILES	HTRA1 inh	mABHD4 FP	ARNT-TACC3 inh	TCR CD3 inh	SIAE primary	HTRA1 conf	mABHD4 conf	others
Cc1ccc(NC2=C(NC(=O)c3ccccc3)C(=O)c3ccccc3C2=O)cc1Cl	44	30	i	i	i	42	50
O=C1C(NS(=O)(=O)c2ccccc2)=C(N2CCN(c3ccc(F)cc3)CC2)C(=O)c2ccccc21	48	53	i	i	i	63	63
CN1CCc2cccc3c2[C@H]1Cc1ccc(O)c(O)c1-3	59	88	i	i	18!	50	i
COc1ccc(S(=O)(=O)N(C)C[C@H]2Oc3cc(C4=CCCC4)ccc3S(=O)(=O)N([C@@H](C)CO)C[C@H]2C)cc1	nt	nt	i	nt	nt	nt	nt
COc1cccc(NC(=O)C2CCN(S(=O)(=O)c3ccc4c(c3)OCCO4)CC2)c1	i	i	i	i	i	nt	nt
CCN=c1scc(C)n1/N=C/c1ccc(O)c(O)c1O	60	60	79	27	i	81	49	BSA TAMRA ctr=i;TCR-CD3 inh conf=41
C[C@@H]1CCCCO[C@@H](CN(C)C(=O)Nc2ccc(F)cc2)[C@H](C)CN([C@@H](C)CO)C(=O)c2cc(NC(=O)CCCN(C)C)ccc2O1	nt	nt	i	nt	nt	nt	nt
O=C1C(NS(=O)(=O)c2cccs2)=C(N2CCN(c3cccc(Cl)c3)CC2)C(=O)c2ccccc21	58	55	i	i	i	75	56
CC(C)NC(=O)N(C)C[C@H]1OCCCC[C@H](C)Oc2ccc(NC(=O)C3CCCCC3)cc2C(=O)N([C@@H](C)CO)C[C@@H]1C	nt	nt	i	nt	nt	nt	nt
Cc1cc(C)c(C)c(N=Nc2nc3ccccc3n2C)c1C	37	40	nt	i	i	43	55
COc1ccc(S(=O)(=O)/N=C2/NC(=O)/C(=C/c3ccco3)S2)cc1	i	i	i	i	i	nt	nt
Nc1ncc(-c2ccc(F)cc2)nc1N1CCN(CCO)CC1	nt	i	nt	i	i	nt	nt
Cc1noc(C)c1NC(=O)Nc1ccc2c(c1)CC(=O)N([C@H](C)CO)C[C@H](C)[C@@H](CN(C)Cc1ccccc1)O2	nt	nt	i	nt	nt	nt	nt
CNC(=O)C[C@H]1CC[C@H]2[C@@H](COC[C@H](O)CN2C(=O)c2ccc3c(c2)OCO3)O1	nt	nt	i	nt	nt	nt	nt
O=C(NC1CCCCC1)N[C@H]1CC[C@H](CCNS(=O)(=O)c2ccccc2)O[C@@H]1CO	nt	nt	i	nt	nt	nt	nt
COc1ccc(S(=O)(=O)N(C)C[C@H]2OCCCC[C@@H](C)Oc3ccc(NC(=O)CCCN(C)C)cc3C(=O)N([C@@H](C)CO)C[C@@H]2C)cc1	nt	nt	i	nt	nt	nt	nt
CCOC(=O)N1CCN(S(=O)(=O)c2ccc(C)cc2)CC1	i	i	i	i	i	nt	nt
COc1ccc(CNc2cc(C)ccc2C)c(OC)c1OC	i	i	i	i	i	nt	nt
CC1CCN(C2=C(NS(=O)(=O)c3ccc(Br)cc3)C(=O)c3ccccc3C2=O)CC1	36	41	i	i	i	86	65
Brc1ccc(N/N=C(/N=Nc2nn[nH]n2)c2ccccc2)cc1	62	91	i	i	17	88	104
Cc1ccc(S(=O)(=O)Nc2cc(Cl)c(O)c3ncccc23)cc1	70	48	48	i	i	54	57
Cc1c(O)cc2n(c1=O)-c1ccccc1C2(C)C	i	i	i	i	i	nt	nt
COc1cccc(S(=O)(=O)N[C@@H]2CC[C@H](CCn3cc(-c4ccccc4OC)nn3)O[C@@H]2CO)c1	nt	nt	i	nt	nt	nt	nt
O=C(O)c1cccc(N/N=C(\N=Nc2ccccc2)c2ccccc2)c1	59	72	nt	i	i	74	104
Oc1cc(CNCc2ccccc2)c(O)cc1CNCc1ccccc1	57	41	i	i	i	52	58
CO[C@@H]1CN(C)C(=O)c2cc(NC(=O)Nc3ccc(Cl)cc3)ccc2OC[C@H](C)N(C)C[C@@H]1C	nt	nt	i	nt	nt	nt	nt
O=C(C[C@H]1CC[C@H]2[C@@H](COC[C@@H](O)CN2Cc2ccc3c(c2)OCO3)O1)Nc1ccc(-c2ccccc2)cc1	nt	nt	i	nt	nt	nt	nt
O=C(NCC1CC1)[C@H]1[C@H](CO)[C@H]2Cn3c(cccc3=O)[C@@H]1N2CCc1ccccc1	nt	nt	i	nt	nt	nt	nt
